Test results: ChEMBL document CHEMBL4020818, “Novel Sigma Receptor Ligand-Nitric Oxide Photodonors: Molecular Hybrids for Double-Targeted Antiproliferative Effect” (J Med Chem, 2017)
Calls of active or inactive are those of the source.

Legend:
[1] = target: Sigma non-opioid intracellular receptor 1 (Cavia porcellus, UniProt Q60492); assay: Displacement of [3H]-(+)-pentazocine from sigma 1 receptor in guinea pig brain membranes after 150 mins by liquid scintillation counting method; assay type: cell membranes, Membrane
How it was run: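 Separated by filtration on PEI-presoaked GF/B filters, washed with ice-cold buffer, counted by liquid scintillation.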

[2] = target: Sigma intracellular receptor 2 (Homo sapiens, UniProt Q5BJF2); assay: Displacement of [3H]-DTG from sigma 2 receptor (unknown origin) after 120 mins by liquid scintillation counting method
[3] = Selectivity ratio of Ki for sigma 1 receptor in guinea pig brain membranes to Ki for sigma 2 receptor (unknown origin); assay type: cell membranes
[4] = Solubility of the compound in water/methanol (1:1) mixture; assay type: physicochemical; conditions: buffer
[5] = Stability of the compound in water/methanol (1:1) mixture assessed as nitric oxide release under light irradiation by amperometric detection method; assay type: physicochemical; conditions: buffer
[6] = Dark toxicity in human MCF7 cells assessed as decrease in cell viability after 24 hrs by MTT assay; assay type: cell-based
How it was run: (§1)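 Cells seeded at 10 × 10^3 per well, grown 24 h, then exposed in the dark for 24 h at 37 °C to compound (DMSO stock diluted in medium), top concentration 100 µM. MTT 0.5% added for 4 h, formazan dissolved in DMSO, read at 550 nm. Viability is expressed relative to untreated controls. EC50 comes from a variable-slope sigmoidal fit; quadruplicate wells, mean ± SEM.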

[7] = Dark toxicity in human A2058 cells assessed as decrease in cell viability after 24 hrs by MTT assay; assay type: cell-based; how it was run: as §1
[8] = Dark toxicity in human NCTC-2544 cells assessed as decrease in cell viability after 24 hrs by MTT assay; assay type: cell-based; how it was run: as §1
MCF7 [9] = assay: Phototoxicity in human MCF7 cells assessed as decrease in cell viability at 0.01 to 10 uM preincubated for 24 hrs followed by light irradiation for 15 mins by MTT assay; assay type: functional, cell-based
How it was run: (§2)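 Cells preincubated 24 h with graded compound concentrations, medium then replaced with phenol red-free medium. Irradiated 15 min with a 150 W Xe lamp through a 390 nm cutoff filter; untreated cells also irradiated. Viability by MTT (0.5%, 4 h, DMSO, 550 nm) as percent of untreated controls; quadruplicate wells, mean ± SD.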

MCF7 [10] = assay: Dark toxicity in human MCF7 cells assessed as decrease in cell viability at 0.01 to 10 uM after 24 hrs by MTT assay; assay type: cell-based; conditions: mcf7, 24 h
How it was run: (§3)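 Dark arm of the light experiments. Cells were seeded at 10 × 10^3 per well, precultured 24 h, then incubated 24 h at 37 °C with graded compound concentrations without irradiation. Viability was read by MTT (0.5%, 4 h, DMSO, 550 nm) as percent of untreated controls; quadruplicate wells, mean ± SD.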

A2058 [11] = assay: Phototoxicity in human A2058 cells assessed as decrease in cell viability at 1 to 10 uM preincubated for 24 hrs followed by light irradiation for 15 mins by MTT assay; assay type: functional, cell-based; how it was run: as §2
NCTC-2544 [12] = assay: Phototoxicity in human NCTC-2544 cells assessed as decrease in cell viability at 0.01 to 10 uM preincubated for 24 hrs followed by light irradiation for 15 mins by MTT assay; assay type: cell-based; conditions: nctc-2544, 0.25 h; how it was run: as §2
NCTC-2544 [13] = assay: Dark toxicity in human NCTC-2544 cells assessed as decrease in cell viability at 0.01 to 10 uM after 24 hrs by MTT assay; assay type: cell-based; conditions: nctc-2544, 24 h; how it was run: as §3
[14] = Stability in human MCF7 cells assessed as nitric oxide release under light irradiation at 10 uM preincubated for 24 hrs followed by light irradiation for 15 mins by DCF-DA dye-based fluorescence microscopic method; assay type: ADME, cell-based; conditions: mcf7, 0.25 h
How it was run: (§4)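 Cells plated on glass coverslips at 50,000, attached overnight, serum-starved 24 h, then treated with compound for 24 h. Loaded with 10 µM DCF-DA for 1 h, washed in PBS, irradiated in phenol red-free medium (Xe lamp, 390 nm cutoff, 15 min). Fixed in 4% PFA and imaged by fluorescence microscopy at 10x and 40x, dark versus light.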

[15] = Stability in human A2058 cells assessed as nitric oxide release under light irradiation at 10 uM preincubated for 24 hrs followed by light irradiation for 15 mins by DCF-DA dye-based fluorescence microscopic method; assay type: ADME, cell-based; conditions: a2058, 0.25 h; how it was run: as §4
MCF7 [16] = assay: Phototoxicity in human MCF7 cells assessed as decrease in cell viability at 10 to 50 uM preincubated for 24 hrs followed by light irradiation for 15 mins by MTT assay; assay type: functional, cell-based; how it was run: as §2
MCF7 [17] = assay: Dark toxicity in human MCF7 cells assessed as decrease in cell viability at 10 to 50 uM after 24 hrs by MTT assay; assay type: cell-based; conditions: mcf7, 24 h; how it was run: as §3
A2058 [18] = assay: Phototoxicity in human A2058 cells assessed as decrease in cell viability at 10 to 50 uM preincubated for 24 hrs followed by light irradiation for 15 mins by MTT assay; assay type: functional, cell-based; how it was run: as §2
A2058 [19] = assay: Dark toxicity in human A2058 cells assessed as decrease in cell viability at 10 to 50 uM after 24 hrs by MTT assay; assay type: cell-based; conditions: a2058, 24 h; how it was run: as §3
NCTC-2544 [20] = assay: Phototoxicity in human NCTC-2544 cells assessed as decrease in cell viability at 10 to 50 uM preincubated for 24 hrs followed by light irradiation for 15 mins by MTT assay; assay type: cell-based; conditions: nctc-2544, 0.25 h; how it was run: as §2
NCTC-2544 [21] = assay: Dark toxicity in human NCTC-2544 cells assessed as decrease in cell viability at 10 to 50 uM after 24 hrs by MTT assay; assay type: cell-based; conditions: nctc-2544, 24 h; how it was run: as §3
[22] = Stability in human MCF7 cells assessed as nitric oxide release under light irradiation at 50 uM preincubated for 24 hrs followed by light irradiation for 15 mins by DCF-DA dye-based fluorescence microscopic method; assay type: ADME, cell-based; conditions: mcf7, 0.25 h; how it was run: as §4
[23] = Stability in human MCF7 cells assessed as nitric oxide release under light irradiation at 50 uM preincubated for 24 hrs followed by light irradiation for 15 mins by Griess assay; assay type: ADME, cell-based; conditions: mcf7, 0.25 h
How it was run: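 After 50 µM compound treatment and irradiation (or dark control), cells were pelleted and lysed in hypotonic solution. Supernatant mixed 1:1 with Griess reagent, 30 min at 37 °C in the dark, absorbance read at 545 nm. Normalised to protein content; total nitrite quantified against a sodium nitrite standard.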

[24] = Stability of the compound in water/methanol (1:1) mixture assessed as nitric oxide release under dark condition at 50 uM by amperometric detection method; assay type: physicochemical; conditions: buffer
[25] = Stability of the compound in water/methanol (1:1) mixture assessed as nitric oxide release under light irradiation at 50 uM by amperometric detection method; assay type: physicochemical; conditions: buffer
A2058 [26] = assay: Phototoxicity in human A2058 cells assessed as decrease in cell viability at 10 to 25 uM preincubated for 24 hrs followed by light irradiation for 15 mins by MTT assay; assay type: functional, cell-based
How it was run: (§5)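 Cells seeded at 10 × 10^3 per well and grown 24 h. Compound from DMSO stock, diluted in medium, incubated 24 h at 37 °C. Medium then swapped for phenol red-free medium and cells irradiated 15 min (150 W Xe lamp, 390 nm cutoff). MTT (0.5%) for 4 h, formazan in DMSO, OD 550 nm; viability as % of untreated controls. Quadruplicate wells, ≥2 repeats.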

A2058 [27] = assay: Phototoxicity in human A2058 cells assessed as decrease in cell viability at 50 uM preincubated for 24 hrs followed by light irradiation for 15 mins by MTT assay; assay type: functional, cell-based; how it was run: as §5

Chain of Sigma non-opioid intracellular receptor 1 (Q60492 whole entry): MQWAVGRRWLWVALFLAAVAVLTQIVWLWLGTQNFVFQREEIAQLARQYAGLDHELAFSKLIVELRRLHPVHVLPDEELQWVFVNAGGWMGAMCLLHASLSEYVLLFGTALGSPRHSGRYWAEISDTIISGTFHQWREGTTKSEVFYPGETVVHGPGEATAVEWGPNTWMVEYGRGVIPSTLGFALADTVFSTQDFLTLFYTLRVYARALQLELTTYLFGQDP
Chain of Sigma intracellular receptor 2 (Q5BJF2 whole entry): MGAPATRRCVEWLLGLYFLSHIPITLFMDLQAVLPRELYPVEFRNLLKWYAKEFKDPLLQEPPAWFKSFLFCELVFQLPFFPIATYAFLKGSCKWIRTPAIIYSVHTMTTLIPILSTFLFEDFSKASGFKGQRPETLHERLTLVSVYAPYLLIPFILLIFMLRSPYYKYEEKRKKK

SMILES: O=[N+]([O-])c1ccc(NCCCCCN2CCC(Cc3ccccc3)CC2)cc1C(F)(F)F
- Ki [1]: 0.0404 µM
- Ki [2]: 0.024 µM
- Ratio Ki [3]: 1.68
- solubility [4]: Soluble
- Stability [5]: Unstable
- EC50 at 24 h ([6]; read-out: EC50): 14.9 µM
- EC50 at 24 h ([6]; read-out: pEC50 (converted)): 14.8 µM
- EC50 at 24 h ([7]; read-out: EC50): 14.2 µM
- EC50 at 24 h ([7]; read-out: pEC50 (converted)): 14.1 µM
- EC50 at 24 h ([8]; read-out: EC50): 15 µM
- EC50 at 24 h ([8]; read-out: pEC50 (converted)): 15.1 µM
- Activity (MCF7 [9]): Active
- Activity (MCF7 [10]): Non-Toxic
- Activity (A2058 [11]): Active
- Activity (NCTC-2544 [12]): Non-Toxic
- Activity (NCTC-2544 [13]): Non-Toxic
- Stability [14]: Unstable
- Stability [15]: Unstable

SMILES: O=[N+]([O-])c1ccc(NCCCN2CCC(Cc3ccccc3)CC2)cc1C(F)(F)F
- Ki [1]: 0.0416 µM
- Ki [2]: 0.0223 µM
- Ratio Ki [3]: 1.87
- solubility [4]: Soluble
- Stability [5]: Unstable

SMILES: COc1cc2c(cc1OC)CN(CCNc1ccc([N+](=O)[O-])c(C(F)(F)F)c1)CC2
- Ki [1]: 3.92 µM
- Ki [2]: 0.0238 µM
- Ratio Ki [3]: 164
- solubility [4]: Soluble
- Stability [5]: Unstable
- EC50 at 24 h ([6]; read-out: EC50): > 100 µM
- EC50 at 24 h ([6]; read-out: pEC50 (converted)): > 100 µM
- EC50 at 24 h ([7]; read-out: EC50): > 100 µM
- EC50 at 24 h ([7]; read-out: pEC50 (converted)): > 100 µM
- EC50 at 24 h ([8]; read-out: EC50): > 100 µM
- EC50 at 24 h ([8]; read-out: pEC50 (converted)): > 100 µM
- Activity (MCF7 [16]): Active
- Activity (MCF7 [17]): Non-Toxic
- Activity (A2058 [18]): inactive
- Activity (A2058 [19]): Non-Toxic
- Activity (NCTC-2544 [20]): Non-Toxic
- Activity (NCTC-2544 [21]): Non-Toxic
- Stability [22]: Unstable
- Stability [23]: Unstable

SMILES: COc1cc2c(cc1OC)CN(CCCNc1ccc([N+](=O)[O-])c(C(F)(F)F)c1)CC2
- Ki [1]: 0.212 µM
- Ki [2]: 0.0162 µM
- Ratio Ki [3]: 13.1
- solubility [4]: Soluble
- Stability [5]: Unstable

SMILES: COc1cc2c(cc1OC)CN(CCCCCNc1ccc([N+](=O)[O-])c(C(F)(F)F)c1)CC2
- Ki [1]: 0.0394 µM
- Ki [2]: 0.0255 µM
- Ratio Ki [3]: 1.55
- solubility [4]: Soluble
- Stability [24]: Stable
- Stability [25]: Unstable
- EC50 at 24 h ([6]; read-out: EC50): > 100 µM
- EC50 at 24 h ([6]; read-out: pEC50 (converted)): > 100 µM
- EC50 at 24 h ([7]; read-out: EC50): > 100 µM
- EC50 at 24 h ([7]; read-out: pEC50 (converted)): > 100 µM
- EC50 at 24 h ([8]; read-out: EC50): > 100 µM
- EC50 at 24 h ([8]; read-out: pEC50 (converted)): > 100 µM
- Activity (MCF7 [16]): Active
- Activity (NCTC-2544 [20]): Non-Toxic
- Activity (NCTC-2544 [21]): Non-Toxic
- Stability [22]: Unstable
- Stability [23]: Unstable
- Activity (A2058 [26]): inactive
- Activity (A2058 [27]): Active

SMILES: COc1cccc2c1C(=O)c1c(O)c3c(c(O)c1C2=O)C[C@@](O)(C(=O)CO)C[C@@H]3O[C@H]1C[C@H](N)[C@H](O)[C@H](C)O1 [DOXORUBICIN]
- EC50 at 24 h ([6]; read-out: EC50): 15.3 µM
- EC50 at 24 h ([6]; read-out: pEC50 (converted)): 15.5 µM
- EC50 at 24 h ([7]; read-out: EC50): 6.5 µM
- EC50 at 24 h ([7]; read-out: pEC50 (converted)): 6.46 µM
- EC50 at 24 h ([8]; read-out: EC50): 32.5 µM
- EC50 at 24 h ([8]; read-out: pEC50 (converted)): 32.4 µM

SMILES: O=[N+]([O-])c1ccc(NCCCCN2CCC(Cc3ccccc3)CC2)cc1C(F)(F)F
- Ki [1]: 0.02 µM
- Ki [2]: 0.0084 µM
- Ratio Ki [3]: 2.38
- solubility [4]: Soluble
- Stability [5]: Unstable

SMILES: COc1cc2c(cc1OC)CN(CCCCNc1ccc([N+](=O)[O-])c(C(F)(F)F)c1)CC2
- Ki [1]: 0.0378 µM
- Ki [2]: 0.023 µM
- Ratio Ki [3]: 1.64
- solubility [4]: Soluble
- Stability [5]: Unstable

SMILES: O=[N+]([O-])c1ccc(NCCN2CCC(Cc3ccccc3)CC2)cc1C(F)(F)F
- Ki [1]: 0.0407 µM
- Ki [2]: 0.0761 µM
- Ratio Ki [3]: 0.53
- solubility [4]: Soluble
- Stability [5]: Unstable
